Legend:
[1] = melting temperature; fluorescence melt of hairpins on a sequencing array, two-state fit, raised by 9.35 °C to match UV melts; conditions: sodium 0.088 M
How it was run: (§1)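 Hairpins were imaged by Cy3 fluorescence on a sequenced MiSeq flow cell with annealed Cy3 and quencher oligos, in 50 mM Na-HEPES pH 8.0, 25 mM NaCl, in 2.5 °C steps up to 60 °C. Bootstrapped two-state fits of normalised signals gave melting temperature and folding enthalpy. Four replicates were combined by inverse variance, and fitted temperatures were raised by 9.35 °C to match UV melts.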

[2] = folding enthalpy; higher = less favourable; fluorescence melt of hairpins on a sequencing array, two-state fit; conditions: sodium 0.088 M
How it was run: as §1

Row | Sequence | Tm [1] | folding enthalpy [2]
1 | GGGAGCGGAAACGTTCCC ((((.((....)).)))) | 55.5 °C | -48.9 kcal/mol
2 | GGGAGTGAAAACTCCC ((((((....)))))) | 65.2 °C | -34.1 kcal/mol
3 | GGGAGTGGAAACACTCTC (.(((((....))))).) | 51.7 °C | -25.1 kcal/mol
4 | GGGATAGGAAACTATTCC ((.((((....)))).)) | 40.7 °C | -34.3 kcal/mol
5 | GGGATCCCGAAAGGGCCC (((..(((....)))))) | 45 °C | -16.4 kcal/mol
6 | GGGATCGAAAGATACCC ((((((....))).))) | 51.6 °C | -21.2 kcal/mol
7 | GGGATCGAAAGATATCCC ((((((....)))..))) | 39.8 °C | -25 kcal/mol
8 | GGGATCGAAAGATTCCCC ((((((....)))..))) | 49.3 °C | -18.8 kcal/mol
9 | GGGATCGGAAACGATCTC (.(((((....))))).) | 54.2 °C | -31.9 kcal/mol
10 | GGGATCTCGAAAGAGCCC (((..(((....)))))) | 51.2 °C | -27.9 kcal/mol
11 | GGGATGCGAAAGCAACCC (((.(((....))).))) | 63.6 °C | -24.4 kcal/mol
12 | GGGATGGAAACATCCC ((((((....)))))) | 60.7 °C | -41.4 kcal/mol
13 | GGGATGGGAAACCACCCC (((.(((....))).))) | 47.3 °C | -32 kcal/mol
14 | GGGATTACGAAAGTACCC (((..(((....)))))) | 34.1 °C | -17.1 kcal/mol
15 | GGGCAACGAAAGTTACCC (((.(((....))).))) | 52.2 °C | -38.9 kcal/mol
16 | GGGCAACGAAAGTTCCC (((.(((....)))))) | 47.4 °C | -22.1 kcal/mol
17 | GGGCAAGGAAACTTGTCC ((.((((....)))).)) | 52.3 °C | -40.7 kcal/mol
18 | GGGCACCGAAAGGTCCCC (((.(((....))).))) | 54.7 °C | -17.8 kcal/mol
19 | GGGCACGAAAGTGATCCC ((((((....)))..))) | 50.3 °C | -19.4 kcal/mol
20 | GGGCACGAAAGTGTACCC ((((((....)))..))) | 50.3 °C | -18.4 kcal/mol
21 | GGGCACTCGAAAGAGCCC (((..(((....)))))) | 50.9 °C | -31.1 kcal/mol
22 | GGGCAGACGAAAGTCCCC (((..(((....)))))) | 42.9 °C | -16.8 kcal/mol
23 | GGGCATGGAAACATGTCC ((.((((....)))).)) | 54.3 °C | -43.4 kcal/mol

Row | Sequence | Tm [1] | folding enthalpy [2]
24 | GGGCCACCGAAAGGTCCC (((..(((....)))))) | 41.3 °C | -17.8 kcal/mol
25 | GGGCCACGAAAGTGCCCC (((.(((....))).))) | 59.3 °C | -17.3 kcal/mol
26 | GGGCCAGGAAACCGGCCC (((((.(....).))))) | 64 °C | -33.2 kcal/mol
27 | GGGCCAGGAAACTGACCC (((.(((....))).))) | 50.4 °C | -40 kcal/mol
28 | GGGCCCCGAAAGGGACCC (((.(((....))).))) | 69 °C | -26 kcal/mol
29 | GGGCCCGAAAGGGCGCCC ((((((....)))..))) | 58.2 °C | -9.86 kcal/mol
30 | GGGCCCGAAAGGGGACCC ((((((....)))..))) | 65.1 °C | -14.4 kcal/mol
31 | GGGCCCGAAAGGGTGCCC ((((((....)))..))) | 60.2 °C | -15.7 kcal/mol
32 | GGGCCTCGAAAGAGACCC (((.(((....))).))) | 56 °C | -43 kcal/mol
33 | GGGCCTGCGAAAGCACCC (((..(((....)))))) | 50.5 °C | -9.63 kcal/mol
34 | GGGCCTGGAAACGGGCCC (((((.(....).))))) | 68.9 °C | -38.7 kcal/mol
35 | GGGCCTGGAAACGGGTCC ((.((.(....).)).)) | 50.9 °C | -26.3 kcal/mol
36 | GGGCCTTCGAAAGAACCC (((..(((....)))))) | 30.4 °C | -7.96 kcal/mol
37 | GGGCGACGAAAGTCCCCC (((.(((....))).))) | 55.7 °C | -31.2 kcal/mol
38 | GGGCGAGGAAACCCACCC (((.(.(....).).))) | 30.9 °C | -16.4 kcal/mol
39 | GGGCGAGGAAACTCGTCC ((.((((....)))).)) | 58.2 °C | -41.5 kcal/mol
40 | GGGCGCCCGAAAGGGCCC (((..(((....)))))) | 59.5 °C | -11.5 kcal/mol
41 | GGGCGCGAAAGCGGACCC ((((((....)))..))) | 61.5 °C | -12.8 kcal/mol
42 | GGGCGCGAAAGCGTGCCC ((((((....)))..))) | 64.2 °C | -19.1 kcal/mol
43 | GGGCGGCGAAAGCCCCC (((.(((....)))))) | 65.6 °C | -17.3 kcal/mol
44 | GGGCGTCGAAAGACCCCC (((.(((....))).))) | 59 °C | -16.6 kcal/mol
45 | GGGCGTTCGAAAGAACCC (((..(((....)))))) | 50.3 °C | -19.9 kcal/mol
46 | GGGCTACGAAAGTATCCC (((.(((....))).))) | 48.4 °C | -29.9 kcal/mol

Row | Sequence | Tm [1] | folding enthalpy [2]
47 | GGGCTCCGAAAGGATCCC (((.(((....))).))) | 53.5 °C | -44.4 kcal/mol
48 | GGGCTCGAAAGAGGACCC ((((((....)))..))) | 49.5 °C | -20.9 kcal/mol
49 | GGGCTCGAAAGAGTGCCC ((((((....)))..))) | 51.3 °C | -34.1 kcal/mol
50 | GGGCTCGGAAACGAGTCC ((.((((....)))).)) | 65.2 °C | -41 kcal/mol
51 | GGGCTCGGAAACGGGCCC ((((.((....)).)))) | 66.9 °C | -43.6 kcal/mol
52 | GGGCTGCGAAAGCAACCC (((.(((....))).))) | 60.2 °C | -38.9 kcal/mol
53 | GGGCTGGGAAACCAGCTC (.(((((....))))).) | 58.7 °C | -26.6 kcal/mol
54 | GGGCTGTCGAAAGACCCC (((..(((....)))))) | 44.1 °C | -18.4 kcal/mol
55 | GGGCTTCGAAAGAACCCC (((.(((....))).))) | 47.6 °C | -20.5 kcal/mol
56 | GGGCTTGGAAACGAGCTC (.(((.(....).))).) | 42 °C | -29.7 kcal/mol
57 | GGGGAAACGAAAGTTCCC (((..(((....)))))) | 52 °C | -22.1 kcal/mol
58 | GGGGAAGGAAACTTCCCC (((((((....))))))) | 65 °C | -30.4 kcal/mol
59 | GGGGAAGGAAACTTCTCC ((.((((....)))).)) | 45.4 °C | -35.5 kcal/mol
60 | GGGGACGAAAGTCACCC ((((((....))).))) | 65.7 °C | -17.6 kcal/mol
61 | GGGGACGAAAGTCGACCC ((((((....)))..))) | 48.9 °C | -18.3 kcal/mol
62 | GGGGACGGAAACGTCCTC (.(((((....))))).) | 58.7 °C | -13.7 kcal/mol
63 | GGGGAGAAATCCCC (((((....))))) | 53.5 °C | -26.6 kcal/mol
64 | GGGGAGACGAAAGTCCCC (((..(((....)))))) | 58.1 °C | -29.6 kcal/mol
65 | GGGGAGGGAAACCTCTCC ((.((((....)))).)) | 51.8 °C | -34.1 kcal/mol
66 | GGGGAGGGAAACTTCCCC (((((.(....).))))) | 50.9 °C | -33 kcal/mol
67 | GGGGAGTCGAAAGACCCC (((..(((....)))))) | 54.7 °C | -29.2 kcal/mol
68 | GGGGCAACGAAAGTTCCC (((..(((....)))))) | 47.4 °C | -25.5 kcal/mol

From the array DNA melting data of Ke et al. (doi:10.1101/2024.01.08.574731)
